Active and inactive are the calls of the source. The calls are words filed in the database; no cut-off is given here.
Legend:
MDA-MB-231 [1] = assay: Cytotoxicity against human MDA-MB-231 cells expressing sigma receptor at 0.5 to 50 uM after 48 hrs by MTT assay; assay type: functional, cell-based
Method in brief: (§1)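 MTT reduction assay. Cells grown in RPMI-1640 with 10% FBS at 37 °C, 5% CO₂, and used at 85-90% confluency. Seeded at 5000 cells/well 18-24 h ahead, then exposed continuously for 48 h in triplicate wells. Working solutions made in 10% FBS medium with DMSO ≤1%. Cells washed before MTT.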

MCF7 [2] = assay: Cytotoxicity against human MCF7 cells expressing sigma receptor at 0.5 to 50 uM after 48 hrs by MTT assay; assay type: functional, cell-based; method in brief: as §1
HEK293 [3] = assay: Induction of apoptosis in human HEK293 cells expressing sigma receptor assessed as early apoptotic cells using annexin V/propidium iodide staining at 5 uM after 24 hrs by flow cytometry (reference value: […]); assay type: cell-based; conditions: hek293, 24 h
MCF7 [4] = assay: Cytotoxicity against human MCF7 cells expressing sigma receptor after 48 hrs by MTT assay; assay type: functional, cell-based; conditions: MCF7, 48 h; method in brief: as §1
COS-1 [5] = assay: Cytotoxicity against african green monkey COS1 cells expressing sigma receptor after 48 hrs by MTT assay; assay type: cell-based; conditions: Chlorocebus aethiops, COS-1, 48 h; method in brief: as §1
B16-F10 [6] = assay: Induction of apoptosis in mouse B16F10 cells expressing sigma receptor assessed as viable cells using annexin V/propidium iodide staining at 5 uM after 24 hrs by flow cytometry (reference value: 98.30%); assay type: functional
HUVEC [7] = assay: Induction of apoptosis in HUVEC assessed as phosphorylated Akt level at 10 uM after 24 hrs by Western blotting; assay type: functional, cell-based; conditions: Homo sapiens
Method in brief: (§2)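 B16F10 cells (in RPMI) and HUVEC (passages 2-3, in EBM with bullet kit minus serum) exposed to 10 μM compound or left untreated for 24 h under charcoal-stripped serum conditions. Whole-cell lysates made in cold RIPA (pH 7.4) with phosphatase/protease inhibitors and 2 mM vanadate. SDS-PAGE gradient gel, PVDF transfer, probed for caspase 3, Bax, Bcl-2, Akt, pAkt and β-actin with HRP-chemiluminescence detection.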

B16-F10 [8] = assay: Antitumor activity against mouse B16F10 cells expressing sigma receptor xenografted in C57BL6/J mouse assessed as tumor regression at 7.5 mg/kg, ip administered 5 times with gap 2 to 3 days; assay type: functional, organism-based; parameters: dose 7.5 mg/kg
Method in brief: (§3)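 Male C57BL6/J mice, 6-8 weeks old, given 2 × 10⁵ B16F10 cells s.c. in the lower right abdomen. From day 11, groups of four mice received 7.5 mg/kg i.p. in PBS with 10% DMSO, five injections 2-3 days apart. Tumours measured three times a week; volume = 0.5ab². Tumours excised on day 23, cut as 10 μm cryosections, fixed and fluorometric TUNEL-stained.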

MCF7 [9] = assay: Cytotoxicity against sigma receptor depleted human MCF7 cells assessed as cell viability at 10 uM after 48 hrs by MTT assay in presence of siRNA treated for 4 hrs before compound challenge
B16-F10 [10] = assay: Induction of apoptosis in mouse B16F10 cells expressing sigma receptor assessed as early apoptotic cells using annexin V/propidium iodide staining at 5 uM after 24 hrs by flow cytometry (reference value: 0.92%); assay type: functional
B16-F10 [11] = assay: Induction of apoptosis in mouse B16F10 cells expressing sigma receptor assessed as late apoptotic cells using annexin V/propidium iodide staining at 5 uM after 24 hrs by flow cytometry (reference value: 1.21%); assay type: functional
HEK293 [12] = assay: Induction of apoptosis in human HEK293 cells expressing sigma receptor assessed as necrotic cells using annexin V/propidium iodide staining at 5 uM after 24 hrs by flow cytometry (reference value: 0.06%); assay type: cell-based; conditions: hek293, 24 h
HEK293 [13] = assay: Cytotoxicity against human HEK293 cells expressing sigma receptor after 48 hrs by MTT assay; assay type: cell-based; conditions: HEK293, 48 h; method in brief: as §1
MCF7 [14] = assay: Induction of apoptosis in human MCF7 cells expressing sigma receptor assessed as early apoptotic cells using annexin V/propidium iodide staining at 5 uM after 24 hrs by flow cytometry (reference value: 0.92%); assay type: functional
HUVEC [15] = assay: Induction of apoptosis in HUVEC assessed as increase of cleaved caspase 3 expression at 10 uM after 24 hrs by Western blotting; assay type: functional, cell-based; conditions: Homo sapiens; method in brief: as §2
B16-F10 [16] = assay: Induction of apoptosis in mouse B16F10 cells expressing sigma receptor assessed as increase of cleaved caspase 3 expression at 10 uM after 24 hrs by Western blotting; assay type: functional, cell-based; method in brief: as §2
B16-F10 [17] = assay: Induction of apoptosis in mouse B16F10 cells expressing sigma receptor assessed as decrease of Bcl-2 protein expression at 10 uM after 24 hrs by Western blotting; assay type: functional, cell-based; method in brief: as §2
B16-F10 [18] = assay: Induction of apoptosis in mouse B16F10 cells expressing sigma receptor assessed as increase of Bax protein expression at 10 uM after 24 hrs by Western blotting; assay type: functional, cell-based; method in brief: as §2
B16-F10 [19] = assay: Induction of apoptosis in mouse B16F10 cells expressing sigma receptor assessed as necrotic cells using annexin V/propidium iodide staining at 5 uM after 24 hrs by flow cytometry (reference value: 0.25%); assay type: functional
MCF7 [20] = assay: Induction of apoptosis in human MCF7 cells expressing sigma receptor assessed as late apoptotic cells using annexin V/propidium iodide staining at 5 uM after 24 hrs by flow cytometry (reference value: 1.48%); assay type: functional
MDA-MB-231 [21] = assay: Cytotoxicity against human MDA-MB-231 cells expressing sigma receptor after 48 hrs by MTT assay; assay type: functional, cell-based; conditions: MDA-MB-231, 48 h; method in brief: as §1
COS-1 [22] = assay: Induction of apoptosis in against african green monkey COS1 cells expressing sigma receptor assessed as necrotic cells using annexin V/propidium iodide staining at 5 uM after 24 hrs by flow cytometry (reference value: 0.08%); assay type: cell-based; conditions: chlorocebus aethiops, cos-1, 24 h
ZR-75-1 = assay: Cytotoxicity against human ZR-75-1 cells expressing sigma receptor after 48 hrs by MTT assay; assay type: functional, cell-based; conditions: ZR-75-1, 48 h; method in brief: as §1
HUVEC [23] = assay: Induction of apoptosis in HUVEC assessed as increase of Bax/Bcl-2 protein ratio at 10 uM after 24 hrs by Western blotting; assay type: functional, cell-based; conditions: Homo sapiens; method in brief: as §2
HEK293 [24] = assay: Induction of apoptosis in human HEK293 cells expressing sigma receptor assessed as late apoptotic cells using annexin V/propidium iodide staining at 5 uM after 24 hrs by flow cytometry (reference value: […]); assay type: cell-based; conditions: hek293, 24 h
COS-1 [25] = assay: Induction of apoptosis in against african green monkey COS1 cells expressing sigma receptor assessed as late apoptotic cells using annexin V/propidium iodide staining at 5 uM after 24 hrs by flow cytometry (reference value: 0.04%); assay type: cell-based; conditions: chlorocebus aethiops, cos-1, 24 h
[26] = Induction of apoptosis in human HEK293 cells expressing sigma receptor assessed as viable cells using annexin V/propidium iodide staining at 5 uM after 24 hrs by flow cytometry (reference value: 99.76%); assay type: cell-based; conditions: read-out: Activity
MCF7 [27] = assay: Induction of apoptosis in human MCF7 cells expressing sigma receptor assessed as viable cells using annexin V/propidium iodide staining at 5 uM after 24 hrs by flow cytometry (reference value: 97.33%); assay type: functional
B16-F10 [28] = assay: Antitumor activity against mouse B16F10 cells expressing sigma receptor xenografted in C57BL6/J mouse assessed as increase of apoptotic region in tumor at 7.5 mg/kg, ip administered 5 times with gap 2 to 3 days by TUNEL assay; assay type: functional, organism-based; parameters: dose 7.5 mg/kg; method in brief: as §3
MCF7 [29] = assay: Induction of apoptosis in human MCF7 cells expressing sigma receptor assessed as necrotic cells using annexin V/propidium iodide staining at 5 uM after 24 hrs by flow cytometry (reference value: 0.27%); assay type: functional
[30] = Induction of apoptosis in against african green monkey COS1 cells expressing sigma receptor assessed as viable cells using annexin V/propidium iodide staining at 5 uM after 24 hrs by flow cytometry (reference value: 99.82%); assay type: cell-based; conditions: chlorocebus aethiops, COS-1 cells expressing sigma receptor; read-out: Activity
B16-F10 [31] = assay: Induction of apoptosis in mouse B16F10 cells expressing sigma receptor assessed as phosphorylated Akt level at 10 uM after 24 hrs by Western blotting; assay type: functional, cell-based; method in brief: as §2
B16-F10 [32] = assay: Cytotoxicity against mouse B16F10 cells expressing sigma receptor after 48 hrs by MTT assay; assay type: functional, cell-based; conditions: B16-F10, 48 h; method in brief: as §1
B16-F10 [33] = assay: Induction of apoptosis in mouse B16F10 cells expressing sigma receptor assessed as increase of Bax/Bcl-2 protein ratio at 10 uM after 24 hrs by Western blotting; assay type: functional, cell-based; method in brief: as §2
COS-1 [34] = assay: Induction of apoptosis in against african green monkey COS1 cells expressing sigma receptor assessed as early apoptotic cells using annexin V/propidium iodide staining at 5 uM after 24 hrs by flow cytometry (reference value: 0.06%); assay type: cell-based; conditions: chlorocebus aethiops, cos-1, 24 h

Structure (SMILES)	Activity (MDA-MB-231 [1])	Activity (MCF7 [2])	Activity (HEK293 [3])	Activity (B16-F10 [6])	Activity (B16-F10 [10])	Activity (B16-F10 [11])	Activity (HEK293 [12])	Activity (MCF7 [14])	Activity (B16-F10 [19])	Activity (MCF7 [20])	Activity (COS-1 [22])	Activity (HEK293 [24])	Activity (COS-1 [25])	viability at 24 h, 5 µM [26]	Activity (MCF7 [27])	Activity (MCF7 [29])	viability at 24 h, 5 µM [30]	Activity (COS-1 [34])	other results
CCCC[N+](C)(CCCC)CC(=O)NCCC(=O)OC1(c2ccc(Cl)cc2)CCN(CCCC(=O)c2ccc(F)cc2)CC1	Active	Active																	
CCCCCCCCCCCC[N+](C)(CCCCCCCCCCCC)CC(=O)NCCC(=O)OC1(c2ccc(Cl)cc2)CCN(CCCC(=O)c2ccc(F)cc2)CC1	Active	Active																	
CCCCCCCC[N+](C)(CCCCCCCC)CC(=O)NCCC(=O)OC1(c2ccc(Cl)cc2)CCN(CCCC(=O)c2ccc(F)cc2)CC1.[Cl-]	Active	Active	0.14%	41.47%	4.1%	53.41%	0.14%	5.02%	1.03%	33.2%	0.12%	0.15%	0.06%	99.6%	47.43%	14.35%	99.7%	0.11%	IC50 (MCF7 [4]): 2500 nM; IC50 (COS-1 [5]): 7000 nM; Activity (HUVEC [7]): Active; Activity (B16-F10 [8]): Active; viability at 10 µM (MCF7 [9]): 25%; IC50 (HEK293 [13]): 7000 nM; Activity (HUVEC [15]): Active; Activity (B16-F10 [16]): Active; Activity (B16-F10 [17]): Active; Activity (B16-F10 [18]): Active; IC50 (MDA-MB-231 [21]): 2500 nM; IC50 (ZR-75-1): 2500 nM; Activity (HUVEC [23]): Active; Activity (B16-F10 [28]): Active; Activity (B16-F10 [31]): Active; IC50 (B16-F10 [32]): 2500 nM; Activity (B16-F10 [33]): Active
O=C(CCCN1CCC(O)(c2ccc(Cl)cc2)CC1)c1ccc(F)cc1 [HALOPERIDOL]	Active	Active	0.11%	97.17%	0.29%	0.95%	0.07%	0.51%	1.58%	1.74%	0.17%	0.18%	0.16%	99.6%	97.66%	0.09%	99.6%	0.11%	
CCCCCCCCCCCCCCCC[N+](C)(CCCCCCCCCCCCCCCC)CC(=O)NCCC(=O)OC1(c2ccc(Cl)cc2)CCN(CCCC(=O)c2ccc(F)cc2)CC1	Active	Active																	
